Assay results collected from several papers.
Lines come from different studies, so protocols differ.
Target: Vascular endothelial growth factor receptor 2 (KDR, Homo sapiens, UniProt P35968)

| SMILES | assay | conditions | remaining binding [%] |
| --- | --- | --- | --- |
| COC(=O)Nc1nc2ccc(C(=O)c3ccccc3)cc2[nH]1 | cell-free assay, competition with immobilised ligand | 10 µM | 30 |
| CNC(=O)[C@@H]1CC[C@@H](n2c(-c3ccc4cnccc4c3)nc3ccc(C(=O)NCc4cccc(C(N)=O)c4)cc32)C1 | binding, competition with immobilised ligand | 1 µM | 69 |
| O=C(NCc1ncc(C(F)(F)F)cc1Cl)c1ccc2c(c1)C1(CCS(=O)(=O)CC1)[C@H](C1CC1)N2S(=O)(=O)c1ccc(F)cc1 | cell-free assay, competition with immobilised ligand | 1 µM | 83 |
| CCN1CCN(Cc2ccc(C(=O)Nc3ccc(C)c(Oc4ccc5c(c4)CC(=O)N5)c3)cc2C(F)(F)F)CC1 | binding, competition with immobilised ligand | 1 µM | 100 |
| CN(C)c1nccc(-c2cnc3ncccn23)n1 | binding | 1 µM | 90 |
| CC(=O)C1=C(C)N(c2cccc(C(F)(F)F)c2)C(=O)N[C@@H]1c1ccc(C#N)nc1 | cell-free assay, competition with immobilised ligand | 1 µM | 84 |
| C[C@@H]1CN(c2ccc3ncc(-c4ccc5[nH]nc(C6CC6)c5c4)n3n2)C[C@H](C)O1 | binding, competition with immobilised ligand | 0.5 µM | 100 |
| Nc1ncc2c(n1)-c1c([nH]c3ccc(C#CC4CC4)cc13)CCCC2 | binding, competition with immobilised ligand | 1 µM | 90 |
| COc1ccc2c(O[C@@H]3C[C@H]4C(=O)N[C@]5(C(=O)O)CC5/C=C\CCCCC[C@H](NC(=O)OC5CCCC5)C(=O)N4C3)cc(-c3csc(NC(=O)C(C)C)n3)nc2c1C (stereo partly shown) | cell-free assay, competition with immobilised ligand | 1 µM | 83 |
| O=C(c1ccc(Nc2ncc(Cl)c(-c3cc4ccccc4s3)n2)cc1)N1CCC(N2CCCC2)CC1 | binding, competition with immobilised ligand | 1 µM | 12 |
| c1cnn2ncc(-c3ccnc(N4CCC45COC5)n3)c2c1 | binding | 1 µM | 67 |
| c1cncc(-c2cccc(Nc3nccc(NC4CCCCC4)n3)c2)c1 | binding, competition with immobilised ligand | 10 µM | 69 |
| COCCOc1nc(-c2ccc(Cl)nc2)nc2c1CN(C(=O)c1ncn3ccccc13)CC2 | cell-free assay, competition with immobilised ligand | 0.1 µM | 100 |
| COc1cnc(Nc2cccc(S(N)(=O)=O)c2)nc1N1CCN(c2ccccc2)CC1 | binding, competition with immobilised ligand | 1 µM | 83 |
| O=C(NCC1CCOCC1)c1n[nH]cc1NC(=O)c1c(F)cccc1F | binding, competition with immobilised ligand | 1 µM | 82 |
| F[C@@H]1CCN(c2nccc(-c3cnn4ncccc34)n2)C1 | binding | 1 µM | 100 |
| O=C(NCCCN1CCOCC1)c1ccc(Nc2ncc(Cl)c(-c3ccc(Cl)s3)n2)cc1 | binding, competition with immobilised ligand | 1 µM | 13 |
| O=C(Nc1cnc(Oc2ccc(F)cc2)nc1)N1CCc2ncccc2[C@@H]1c1ccc(F)cc1 | cell-free assay, competition with immobilised ligand | 1 µM | 88 |
| CN(CCCC(F)(F)F)c1nccc(-c2cnn3ncccc23)n1 | binding | 1 µM | 100 |
| Nc1cnc(N2CCc3cc(S(=O)(=O)Nc4c(F)cc(Cl)cc4F)cc(N4CCCC4=O)c32)nc1 | cell-free assay, competition with immobilised ligand | 1 µM | 81 |
| O=C(c1ccc(Nc2ncc(Cl)c(-c3ccc(Cl)s3)n2)cc1)N1CCC(N2CCCC2)CC1 | binding, competition with immobilised ligand | 1 µM | 2.2 |
| C[C@H]1CCN(c2nccc(-c3cnn4ncccc34)n2)C1 | binding | 1 µM | 92 |
| C=CC(=O)N1CCC(C(=O)NCC(=O)N2CCN(c3nc(-c4cnc(N)nc4C(F)F)nc(N4CCOCC4)n3)CC2)CC1 | binding, competition with immobilised ligand | 1 µM | 81 |
| N[C@@H]1CCN(c2nccc(-c3cnn4ncccc34)n2)C1 | binding | 1 µM | 100 |
| O=C(NCCCC1CCCCC1)c1ccc(CNC(=O)c2cnn(-c3ccccc3)c2C(F)(F)F)cc1 | cell-free assay, competition with immobilised ligand | 0.1 µM | 97 |
